High-throughput results (PubChem BioAssay)
Compounds with a hit are over-represented: about 3.5% of the library has one in this group of screens.
MEKK2mut PB1 HTS: signal of MEK5 binding to mutant human MEKK2 PB1 domain; bead flow cytometry, Alexa488-MEK5 binding to MEKK2 mutant; percent response, % at 10 µM; 290,000 compounds, 0.35% hits; in the data active = percent response above about 24%, passing the limit was not always enough
MEKK3 PB1 HTS: raises or lowers MEK5 binding to the human MEKK3 PB1 domain | Q99759 | 290,000 compounds, 1.4% hits | bead-based flow cytometry, Alexa488-MEK5 binding to MEKK3; actives lie on both sides; 0 = blocked by unlabeled MEK5, 100 = vehicle | binding response (% of control), % at 10 µM | AID 1529;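 active = binding response more than 3 SD above or below the average of its plate-row segment, actives on both sides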;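 also: Alexa488 bead fluorescence after subtracting the streptavidin-only scavenger bead signal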
MEKK2wt PB1 HTS: raises or lowers MEK5 binding to wildtype human MEKK2 PB1 domain | 290,000 compounds, 1.1% hits | bead flow cytometry, Alexa488-MEK5 binding to MEKK2 WT; actives lie on both sides | AID 1531 | binding response (% of control), % at 10 µM; in the data active = binding response below about 67% or above about 130%
WT yeast gro inh: growth inhibition of WT yeast, mitochondrial fusion screen | mitochondrial fusion phenotypic screen, WT strain | inhibition, % at 10 µM | 190,000 compounds, 2.1% hits; in the data active = inhibition above about 58%; tested in S. cerevisiae
ABCB1 inh: human ABCB1 inhibition, ABCG2 as counter-screen. 190,000 compounds, 0.067% hits. CCRF-Adr cells, JC-1 efflux, flow cytometry. P08183. inhibition, % at 6.6 µM; in the data active = inhibition above about 40%;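 also: 0% = vehicle and 100% = reference inhibitor; higher value means more JC-1 retained so stronger ABCB1 efflux block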
Target sequence (P08183 whole entry, looked up): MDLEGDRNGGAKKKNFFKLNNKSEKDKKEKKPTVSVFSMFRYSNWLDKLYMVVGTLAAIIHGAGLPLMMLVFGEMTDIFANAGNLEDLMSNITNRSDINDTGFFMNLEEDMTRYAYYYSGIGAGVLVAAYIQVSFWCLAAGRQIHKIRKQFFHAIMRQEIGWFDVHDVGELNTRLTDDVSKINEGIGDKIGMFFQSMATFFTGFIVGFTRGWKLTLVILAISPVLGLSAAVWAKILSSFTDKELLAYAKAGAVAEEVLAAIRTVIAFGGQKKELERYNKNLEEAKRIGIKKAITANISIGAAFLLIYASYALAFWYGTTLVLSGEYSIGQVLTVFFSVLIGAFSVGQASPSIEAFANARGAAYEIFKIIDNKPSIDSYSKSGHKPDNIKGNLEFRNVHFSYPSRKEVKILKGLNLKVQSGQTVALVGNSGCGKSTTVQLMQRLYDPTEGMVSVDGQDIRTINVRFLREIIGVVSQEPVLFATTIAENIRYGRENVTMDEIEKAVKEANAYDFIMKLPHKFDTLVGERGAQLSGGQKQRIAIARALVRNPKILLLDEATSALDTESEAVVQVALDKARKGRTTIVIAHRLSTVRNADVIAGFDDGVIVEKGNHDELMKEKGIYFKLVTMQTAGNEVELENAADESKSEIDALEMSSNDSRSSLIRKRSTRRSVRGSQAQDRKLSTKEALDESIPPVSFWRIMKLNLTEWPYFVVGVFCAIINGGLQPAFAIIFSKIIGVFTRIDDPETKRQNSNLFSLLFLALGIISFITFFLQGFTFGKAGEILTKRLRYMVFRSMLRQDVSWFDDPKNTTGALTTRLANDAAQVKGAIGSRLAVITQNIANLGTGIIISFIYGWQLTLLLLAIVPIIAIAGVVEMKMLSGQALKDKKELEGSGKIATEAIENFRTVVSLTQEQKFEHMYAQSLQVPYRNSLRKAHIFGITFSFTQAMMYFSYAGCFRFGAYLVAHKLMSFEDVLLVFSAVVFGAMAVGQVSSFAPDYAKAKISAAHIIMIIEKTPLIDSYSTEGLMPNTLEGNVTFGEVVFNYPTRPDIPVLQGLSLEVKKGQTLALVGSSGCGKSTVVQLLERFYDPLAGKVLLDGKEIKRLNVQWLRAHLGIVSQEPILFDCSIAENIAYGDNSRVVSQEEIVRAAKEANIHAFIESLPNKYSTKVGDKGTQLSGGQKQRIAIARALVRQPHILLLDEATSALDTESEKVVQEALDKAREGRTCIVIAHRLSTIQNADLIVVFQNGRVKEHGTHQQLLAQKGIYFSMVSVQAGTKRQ
ABCG2 inh: inhibitors of human ABCG2 transporter, ABCB1 counter-screen | inhibition, % at 6.6 µM | IgMXP3 cells, JC-1 efflux, flow cytometry | Q9UNQ0 | 190,000 compounds, 0.1% hits | AID 1325;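 active = inhibition above 80%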;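 also: 0% = DMSO and 100% = nicardipine control wells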
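test system = two drug-resistant human cell lines, ABCG2 and ABCB1 | amount = 3 million cells/mL final, two lines in 1:1 ratio | reagent = JC-1 transporter substrate | doses = one concentration, 6.6 µM final | incubation = 10 min at 25 °C | signal = flow cytometric JC-1 green MFI at 530 nm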
MEKK2wt confirm: raises or lowers MEK5 binding to wildtype human MEKK2, retest. shares compounds with MEKK3 PB1 HTS. bead flow cytometry, Alexa488-MEK5 binding to MEKK2 WT; actives lie on both sides. binding response (% of control), % at 10 µM. 5,900 compounds, 2.4% hits. AID 1892; in the data active = binding response below about 16% or above about 210%; inactive = in between
MEKK2mut-MEK5: signal of MEK5 binding to mutant human MEKK2, retest | 5,900 compounds, 2% hits | bead flow cytometry, Alexa488-MEK5 binding to MEKK2 mutant | shares compounds with MEKK3 PB1 HTS | percent response, % at 10 µM; in the data active = percent response mostly above about 71%, no sharp cut-off; inactive = mostly below about 38%;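 also: higher means compound restores mutant binding toward wildtype level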
MEKK3-MEK5 inh: MEKK3-MEK5 PB1 inhibition, single concentration confirmation; shares compounds with MEKK3 PB1 HTS; bead flow cytometry, Alexa488-MEK5 binding to MEKK3; active compounds read low; binding response (% of control), % at 10 µM; 5,900 compounds, 1.8% hits; AID 1894;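 active = binding response below 72% of control, or above a set upper limit, though filed actives all read lower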;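 also: 100% = DMSO only wells and 0% = binding blocked by excess unlabeled MEK5; lower values mean stronger disruption of MEK5 binding to MEKK3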
Starred values were filed as active, the others as inactive; x = no result shown; [ ] = dose if it differs, or a comment.

SMILES	MEKK2mut PB1 HTS	MEKK3 PB1 HTS	MEKK2wt PB1 HTS	WT yeast gro inh	ABCB1 inh	ABCG2 inh	MEKK2wt confirm	MEKK2mut-MEK5	MEKK3-MEK5 inh
Cc1nn(CC2CC2)c(=O)n1-c1ccccc1	-4	100	99	-5	0	0	x	x	x
COCCCNC(=O)c1ccc(Cn2c(=O)c3ccccc3n(CC(=O)NCc3ccco3)c2=O)cc1	-4	96	94	17	0	-1	x	x	x
Brc1cnc2nc(SC/C=C/c3ccccc3)[nH]c2c1	-1	99	94	x	x	x	x	x	x
COc1ccc(/C=C(\NC(=O)c2ccccc2)C(=O)NCc2cccnc2)cc1	0	101	97	x	x	x	x	x	x
COc1cc(CNC2CCCC2)cc(Cl)c1OCc1ccccc1Cl	46	109	207*	20	2	8	141	23	109
CCOC(=O)C1=C(CCc2ccccc2)NC(=O)NC1c1ccc(C#N)cc1 (stereo not drawn)	4	105	102	x	x	x	x	x	x
Clc1ccc(-c2nnc(-c3ccccc3)c(-c3ccccc3)n2)cc1	-20	96	93	x	x	x	x	x	x
FCCCOc1ccc(-c2nccc(-c3ccc(Cl)cc3)n2)cc1	-15	77*[inhibitor]	91	22	1	15	105	7	106
O=[N+]([O-])c1ccccc1-c1ccc(/C=N/n2cnnc2)o1	6	104	109	8	0	27	x	x	x
CCN(CC)CCCN(C(=O)c1ccc(F)cc1)c1nc(-c2ccc(OC)cc2)cs1	24*	113	141*	x	x	x	138	19	103
CN1CCN(c2ccc(NC(=O)c3ccc(-c4ccc(Cl)cc4)o3)cc2)CC1	43*	108	171*	x	x	x	195	72*	114
CC1(C)C(=O)OC(c2cccn2-c2ccc([N+](=O)[O-])cc2)C(C)(C)C1=O (stereo not drawn)	0	136*	104	-23	0	-8	103	2	104
CN1Cc2sc(N)c(C#N)c2CC1(C)C	-14	88	52*[inhibitor]	11	0	0	94	4	88
COc1cc(C(CCN2CCCC2)c2c(OC)cc(OC)c3c(C)cc(=O)oc23)cc(OC)c1OC (stereo not drawn)	7	103	108	x	x	x	x	x	x
CCOC(=O)C(OC(=O)c1sc(=S)n(C)c1C)C(C)=O (stereo not drawn)	10	101	107	-2	0	6	x	x	x
O=S(=O)(NCCSc1ccccc1)c1ccc2c(c1)OCCO2	5	107	107	-15	0	0	x	x	x
Cc1ccc(-c2cc(C(=O)Nc3nccs3)c3ccccc3n2)c(C)c1	0	152*	106	42	4	12	105	-6	101
CCc1nnc(NC(=O)CSc2nnc(-c3ccncc3)n2C)s1	1	2.0*[inhibitor]	1.0*[inhibitor]	9	0	0	103	-1	102
CC(C)c1nnc(NC(=O)C2CCCN2C(=O)Nc2ccccc2F)s1 (stereo not drawn)	7	151*	129	2	1	2	100	-3	100
Cc1ccc(NC(=O)CSc2nc3nc(C)cc(C)c3c(=O)[nH]2)cc1	-42	0.0*[inhibitor]	-1.0*[inhibitor]	-14	2	39	108	5	107
COc1ccccc1CNc1nc(-c2cc(C)n(C)c2C)cs1	-4	78	-7.0*[inhibitor]	10	3	10	105	6	96
CCOC(=O)c1cccc(NC(=O)c2c(NCc3ccccc3)[nH]c(=O)[nH]c2=O)c1	1	98	97	x	x	x	x	x	x
CCc1cc2cc(C)cc(C)c2nc1Cl	5	138*	123	-7	0	1	95	-28	98
Cc1ccc2c(c1)c(C)c(C)n2CC(O)Cn1nnc2ccccc21 (stereo not drawn)	0	103	101	10	0	2	x	x	x
O=C(CN1CCOCC1)Nc1nc(-c2ccc3c(c2)CCN3S(=O)(=O)c2ccccc2)cs1	-26	2.0*[inhibitor]	3.0*[inhibitor]	-2	1	1	99	-9	101
SMILES	MEKK2mut PB1 HTS	MEKK3 PB1 HTS	MEKK2wt PB1 HTS	WT yeast gro inh	ABCB1 inh	ABCG2 inh	MEKK2wt confirm	MEKK2mut-MEK5	MEKK3-MEK5 inh
COc1ccc(C(=O)NC2CCN(CC(=O)Nc3cccc(OC)c3)CC2)cc1	2	100	103	x	x	x	x	x	x
CN(Cc1ccccc1)C1CCN(Cc2ccccc2[N+](=O)[O-])CC1	9	102	105	x	x	x	x	x	x
Fc1ccccc1-c1nc(NCc2ccco2)c2ccccc2n1	-3	93	99	2	0	3	x	x	x
CCCCNC(=S)Nc1ccc(Cl)cc1	-1	105	97	29	0	8	x	x	x
Cc1cccc(C)c1NC(=O)C1(N(Cc2ccco2)C(=O)CC2NC(=O)NC2=O)CCCC1 (stereo not drawn)	-16	3.0*[inhibitor]	3.0*[inhibitor]	10	0	1	104	6	109
Cc1cc(N/N=C/c2ccc(O)cc2)c2cccc(C)c2n1	29*	110	209*	x	x	x	134	21	107
Cc1cc(=S)nc(-c2ccccn2)[nH]1	-21	57*[inhibitor]	59*[inhibitor]	x	x	x	96	-1	99
Cc1ccnc(NS(=O)(=O)c2ccc(NC(=O)c3ccc(Br)o3)cc2)n1	1	130*	118	-10	0	0	97	-9	97
Cc1cc(C)c(S(=O)(=O)c2ccccc2C(C)C)c(=O)[nH]1	2	101	102	x	x	x	x	x	x
CCN(CC)CCCNc1ncnc2ccccc12	-1	98	103	-9	0	-1	x	x	x
Cc1ccc(F)c(NC(=O)c2c(-c3ccccc3)noc2C)c1	6	101	105	x	x	x	x	x	x
Cc1oc2ccc(NS(=O)(=O)c3ccccc3)cc2c1C(=O)Nc1ccccc1	-1	129*	94	1	1	5	100	0	105
NC(=O)COC(=O)c1cc(-c2cccs2)nn1-c1ccccc1	0	136*	115	8	1	2	101	4	100
